Results pooled from the literature.
Each line is one published result; the experiments were not run side by side.
Target: Serine/threonine-protein kinase PAK 4 (PAK4, Homo sapiens, UniProt O96013)

SMILES | observed | method | concentration | remaining binding
F[C@@H]1CCN(c2nccc(-c3cnn4ncccc34)n2)C1 | binding | – | 1 µM | 100%
CNC(=O)[C@@H]1CC[C@@H](n2c(-c3ccc4cnccc4c3)nc3ccc(C(=O)NCc4cccc(C(N)=O)c4)cc32)C1 | binding | competition with immobilised ligand | 1 µM | 100%
COc1ncc2cc3ccccc3nc2c1C#N | cell-free assay | competition with immobilised ligand | 5 µM | 97%
c1cncc(-c2cccc(Nc3nccc(NC4CCCCC4)n3)c2)c1 | binding | competition with immobilised ligand | 10 µM | 83%
O=C(NCCCN1CCOCC1)c1ccc(Nc2nccc(-c3cc4ccccc4s3)n2)cc1 | binding | competition with immobilised ligand | 1 µM | 91%
O=C(NS(=O)(=O)c1ccc(NCC2CCOCC2)c([N+](=O)[O-])c1)c1ccc(N2CCN(Cc3ccc(C(F)(F)F)cc3-c3ccc(Cl)cc3)CC2)cc1Oc1cnc2[nH]ccc2c1 | cell-free assay | competition with immobilised ligand | 1 µM | 93%
CN(c1nccc(-c2cnn3ncccc23)n1)C1CC1 | binding | – | 1 µM | 100%
C[C@@H]1CN(c2ccc3ncc(-c4ccc5[nH]nc(C6CC6)c5c4)n3n2)C[C@H](C)O1 | binding | competition with immobilised ligand | 50 nM | 90%
CN(CCCC(F)(F)F)c1nccc(-c2cnn3ncccc23)n1 | binding | – | 1 µM | 100%
O=C(N1CCS(=O)(=O)CC1)N1C[C@H](c2ccc(OC(F)(F)F)cc2)C[C@H](c2nc(C3CC3)no2)C1 | cell-free assay | competition with immobilised ligand | 1 µM | 100%
O=C(NCC1CCOCC1)c1n[nH]cc1NC(=O)c1c(F)cccc1F | binding | competition with immobilised ligand | 1 µM | 99%
O=C(NCCCN1CCOCC1)c1ccc(Nc2ncc(Cl)c(-c3ccc(Cl)s3)n2)cc1 | binding | competition with immobilised ligand | 1 µM | 89%
Cc1nc(N2CC[C@@H](O)C2)ncc1-c1cc(C(F)(F)F)cc2[nH]ncc12 | cell-free assay | competition with immobilised ligand | 1 µM | 100%
CCN1CCN(Cc2ccc(C(=O)Nc3ccc(C)c(Oc4ccc5c(c4)CC(=O)N5)c3)cc2C(F)(F)F)CC1 | binding | competition with immobilised ligand | 1 µM | 100%
C[C@@H]1CCN(c2nccc(-c3cnn4ncccc34)n2)C1 | binding | – | 1 µM | 100%
CS(=O)(=O)NCC[C@H](NC(=O)c1cncc2c1cnn2-c1ccc(F)cc1)c1ccnc(S(C)(=O)=O)c1 | cell-free assay | competition with immobilised ligand | 1 µM | 100%
COc1cnc(Nc2cccc(S(N)(=O)=O)c2)nc1N1CCN(c2ccccc2)C(=O)C1 | binding | competition with immobilised ligand | 1 µM | 100%
CNC(=O)Nc1ccc2c(c1)[C@@]1(CC2)OC(=O)N(CC(=O)N(Cc2ccc(F)cc2)[C@@H](C)C(F)(F)F)C1=O | cell-free assay | competition with immobilised ligand | 1 µM | 95%
COc1ccnn2ncc(-c3ccnc(N(C)C)n3)c12 | binding | – | 1 µM | 85%
Cc1nc(C2CCN(C(=O)c3ccc(OC(F)(F)F)cc3N)CC2)c2ncc(N3CCN(C)CC3)cc2n1 | cell-free assay | competition with immobilised ligand | 1 µM | 100%
c1cnn2ncc(-c3ccnc(N4CCC45COC5)n3)c2c1 | binding | – | 1 µM | 96%
CN1CCN(c2cnc3c(C4CCN(C(=O)c5ccc(OC(F)(F)F)cc5N)CC4)ncnc3c2)CC1 | cell-free assay | competition with immobilised ligand | 1 µM | 91%
O=C(c1ccc(Nc2ncc(Cl)c(-c3cc4ccccc4s3)n2)cc1)N1CCC(N2CCCC2)CC1 | binding | competition with immobilised ligand | 1 µM | 77%
N[C@@H]1CCN(c2nccc(-c3cnn4ncccc34)n2)C1 | binding | – | 1 µM | 100%
C[C@@H](c1cccc(C#N)c1)n1cc(Cl)cc(C(N)=O)c1=N | cell-free assay | competition with immobilised ligand | 1 µM | 100%
